Each block holds one substance with its values, some of them ahead of it.
What was measured:
Assay in all cases: Continuous fluorescence kinase assay, kinetic parameters of the substrate
Type in all cases: biochemical
Abl = Abl (Homo sapiens, UniProt P00519); settings: initial slopes, direct fit of ν vs [S], Briggs-Haldane equation, mean ± s.e.m. of triplicate, SEM
In short: (§1)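 Sox-containing peptide substrate becomes fluorescent on phosphorylation through Mg2+ chelation-enhanced fluorescence. Fluorescence was read continuously at λex 360 nm and λem 485 nm. Reaction components were simply mixed, and the reaction was run in a fluorometer or in a 96-well fluorescence plate reader. Rates at varied substrate levels were fitted directly as ν vs [S] to the Briggs-Haldane equation. Each was run in triplicate.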

PKCδ = PKCδ (Homo sapiens, UniProt Q05655)
MK2 = MK2 (Homo sapiens, UniProt P49137); settings: initial slopes, direct fit of ν vs [S], Briggs-Haldane equation, mean ± s.e.m. of triplicate, SEM
In short: as §1

IRK = IRK (Homo sapiens, UniProt P06213); settings: for Km / Vmax: initial slopes, direct fit of ν vs [S], Briggs-Haldane equation, mean ± s.e.m. of triplicate, SEM; for Catalytic Efficiency: kcat/KM (min^-1 μM^-1) normalized to the BTF substrate
In short: (§2)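 Sox-labelled peptide substrates were phosphorylated by the kinase and monitored continuously by fluorescence (λex 360 nm, λem 485 nm) in a fluorometer or a 96-well plate reader. KM and Vmax came from initial slopes, corrected for substrate and product fluorescence, and a direct Briggs-Haldane fit of ν vs [S]. Values are mean ± s.e.m. of triplicates. kcat/KM was normalized to the BTF substrate within each kinase.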

Akt1 = Akt1 (Homo sapiens, UniProt P31749); settings: initial slopes, direct fit of ν vs [S], Briggs-Haldane equation, mean ± s.e.m. of triplicate, SEM
In short: as §1

PKCβI = PKCβI (Homo sapiens, UniProt P05771)
Pim2 = Pim2 (Homo sapiens, UniProt Q9P1W9); settings: initial slopes, direct fit of ν vs [S], Briggs-Haldane equation, mean ± s.e.m. of triplicate, SEM
PKA = PKA (Homo sapiens, UniProt P17612); settings: for Km / Vmax: initial slopes, direct fit of ν vs [S], Briggs-Haldane equation, mean ± s.e.m. of triplicate, SEM
In short: as §2

Src = Src (Homo sapiens, UniProt P12931); settings: for Km / Vmax: initial slopes, direct fit of ν vs [S], Briggs-Haldane equation, mean ± s.e.m. of triplicate, SEM; for Catalytic Efficiency: kcat/KM (min^-1 μM^-1) normalized to the BTF substrate
In short: as §2

[1] = initial slopes, direct fit of ν vs [S], Briggs-Haldane equation, mean ± s.e.m. of triplicate, NS = Not a Substrate, SEM

Sequence of PKCδ (Q05655 whole entry): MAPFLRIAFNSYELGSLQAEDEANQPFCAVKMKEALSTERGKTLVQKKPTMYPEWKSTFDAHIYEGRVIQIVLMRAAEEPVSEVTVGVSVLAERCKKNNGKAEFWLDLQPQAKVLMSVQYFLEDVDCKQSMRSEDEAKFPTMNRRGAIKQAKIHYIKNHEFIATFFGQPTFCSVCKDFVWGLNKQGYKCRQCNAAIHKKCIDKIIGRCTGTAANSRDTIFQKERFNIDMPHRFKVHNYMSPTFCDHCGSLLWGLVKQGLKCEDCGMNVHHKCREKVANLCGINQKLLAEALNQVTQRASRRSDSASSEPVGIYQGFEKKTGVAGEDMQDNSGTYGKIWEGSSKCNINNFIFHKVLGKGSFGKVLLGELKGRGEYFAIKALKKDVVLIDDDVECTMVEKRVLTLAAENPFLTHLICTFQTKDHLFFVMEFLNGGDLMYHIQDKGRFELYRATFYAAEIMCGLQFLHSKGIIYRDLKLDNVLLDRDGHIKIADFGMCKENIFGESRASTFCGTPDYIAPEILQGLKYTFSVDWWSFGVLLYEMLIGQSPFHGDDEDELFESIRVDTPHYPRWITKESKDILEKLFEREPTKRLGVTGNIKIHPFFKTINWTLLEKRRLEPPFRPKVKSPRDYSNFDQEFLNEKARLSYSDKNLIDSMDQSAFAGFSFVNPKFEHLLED
Sequence of PKCβI (P05771 whole entry): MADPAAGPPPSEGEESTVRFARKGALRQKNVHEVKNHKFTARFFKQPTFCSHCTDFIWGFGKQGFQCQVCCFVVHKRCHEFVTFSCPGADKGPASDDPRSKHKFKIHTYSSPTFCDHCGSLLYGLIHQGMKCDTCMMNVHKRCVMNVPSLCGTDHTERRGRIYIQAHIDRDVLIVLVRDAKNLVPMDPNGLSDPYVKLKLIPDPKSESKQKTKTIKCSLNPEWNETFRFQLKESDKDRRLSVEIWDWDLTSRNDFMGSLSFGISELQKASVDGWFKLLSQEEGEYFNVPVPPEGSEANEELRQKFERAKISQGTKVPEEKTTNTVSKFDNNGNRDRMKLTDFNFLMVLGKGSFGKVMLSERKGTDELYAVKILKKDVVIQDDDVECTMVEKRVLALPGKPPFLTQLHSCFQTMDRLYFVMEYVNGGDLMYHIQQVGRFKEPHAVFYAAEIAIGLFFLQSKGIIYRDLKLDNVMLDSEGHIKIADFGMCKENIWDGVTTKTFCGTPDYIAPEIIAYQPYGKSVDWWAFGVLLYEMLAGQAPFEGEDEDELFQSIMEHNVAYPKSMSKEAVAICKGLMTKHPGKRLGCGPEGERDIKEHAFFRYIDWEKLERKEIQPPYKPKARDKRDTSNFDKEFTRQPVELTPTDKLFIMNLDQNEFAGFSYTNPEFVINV
Sequence of IRK (P06213 1012-1310 limits assumed): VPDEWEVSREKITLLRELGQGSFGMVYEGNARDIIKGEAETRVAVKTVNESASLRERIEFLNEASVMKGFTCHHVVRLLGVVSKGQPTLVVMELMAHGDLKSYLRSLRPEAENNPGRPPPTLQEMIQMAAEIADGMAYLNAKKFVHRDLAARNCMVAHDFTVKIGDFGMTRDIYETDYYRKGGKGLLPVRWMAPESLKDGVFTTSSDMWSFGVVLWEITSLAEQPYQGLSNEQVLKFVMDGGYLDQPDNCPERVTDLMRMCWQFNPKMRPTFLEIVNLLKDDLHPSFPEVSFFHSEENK
Sequence of MK2 (P49137 whole entry, species assumed): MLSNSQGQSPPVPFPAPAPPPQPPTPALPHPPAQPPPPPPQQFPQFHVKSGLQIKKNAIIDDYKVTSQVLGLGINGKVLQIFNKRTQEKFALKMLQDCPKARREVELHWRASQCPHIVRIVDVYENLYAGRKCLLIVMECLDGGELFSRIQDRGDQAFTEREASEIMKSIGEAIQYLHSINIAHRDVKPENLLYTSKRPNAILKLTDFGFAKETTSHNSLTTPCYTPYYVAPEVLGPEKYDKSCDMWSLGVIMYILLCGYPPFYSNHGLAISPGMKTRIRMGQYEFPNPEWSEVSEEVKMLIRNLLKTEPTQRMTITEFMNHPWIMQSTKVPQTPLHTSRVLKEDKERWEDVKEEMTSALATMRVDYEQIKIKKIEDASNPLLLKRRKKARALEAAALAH
Sequence of Akt1 (P31749 whole entry, species assumed): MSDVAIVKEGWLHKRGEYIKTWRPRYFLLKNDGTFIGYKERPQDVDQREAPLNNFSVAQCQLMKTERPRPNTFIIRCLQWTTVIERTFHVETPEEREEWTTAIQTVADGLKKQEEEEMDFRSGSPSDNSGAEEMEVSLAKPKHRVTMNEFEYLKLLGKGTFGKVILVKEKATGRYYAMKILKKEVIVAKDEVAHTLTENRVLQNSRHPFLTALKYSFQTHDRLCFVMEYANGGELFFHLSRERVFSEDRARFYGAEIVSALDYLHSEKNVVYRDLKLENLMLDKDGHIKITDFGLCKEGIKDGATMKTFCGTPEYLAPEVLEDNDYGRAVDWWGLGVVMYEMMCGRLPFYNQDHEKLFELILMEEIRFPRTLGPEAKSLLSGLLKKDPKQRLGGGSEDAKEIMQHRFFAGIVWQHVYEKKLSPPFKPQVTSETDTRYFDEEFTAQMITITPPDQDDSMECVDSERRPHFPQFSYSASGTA
Sequence of Abl (P00519 whole entry, species assumed): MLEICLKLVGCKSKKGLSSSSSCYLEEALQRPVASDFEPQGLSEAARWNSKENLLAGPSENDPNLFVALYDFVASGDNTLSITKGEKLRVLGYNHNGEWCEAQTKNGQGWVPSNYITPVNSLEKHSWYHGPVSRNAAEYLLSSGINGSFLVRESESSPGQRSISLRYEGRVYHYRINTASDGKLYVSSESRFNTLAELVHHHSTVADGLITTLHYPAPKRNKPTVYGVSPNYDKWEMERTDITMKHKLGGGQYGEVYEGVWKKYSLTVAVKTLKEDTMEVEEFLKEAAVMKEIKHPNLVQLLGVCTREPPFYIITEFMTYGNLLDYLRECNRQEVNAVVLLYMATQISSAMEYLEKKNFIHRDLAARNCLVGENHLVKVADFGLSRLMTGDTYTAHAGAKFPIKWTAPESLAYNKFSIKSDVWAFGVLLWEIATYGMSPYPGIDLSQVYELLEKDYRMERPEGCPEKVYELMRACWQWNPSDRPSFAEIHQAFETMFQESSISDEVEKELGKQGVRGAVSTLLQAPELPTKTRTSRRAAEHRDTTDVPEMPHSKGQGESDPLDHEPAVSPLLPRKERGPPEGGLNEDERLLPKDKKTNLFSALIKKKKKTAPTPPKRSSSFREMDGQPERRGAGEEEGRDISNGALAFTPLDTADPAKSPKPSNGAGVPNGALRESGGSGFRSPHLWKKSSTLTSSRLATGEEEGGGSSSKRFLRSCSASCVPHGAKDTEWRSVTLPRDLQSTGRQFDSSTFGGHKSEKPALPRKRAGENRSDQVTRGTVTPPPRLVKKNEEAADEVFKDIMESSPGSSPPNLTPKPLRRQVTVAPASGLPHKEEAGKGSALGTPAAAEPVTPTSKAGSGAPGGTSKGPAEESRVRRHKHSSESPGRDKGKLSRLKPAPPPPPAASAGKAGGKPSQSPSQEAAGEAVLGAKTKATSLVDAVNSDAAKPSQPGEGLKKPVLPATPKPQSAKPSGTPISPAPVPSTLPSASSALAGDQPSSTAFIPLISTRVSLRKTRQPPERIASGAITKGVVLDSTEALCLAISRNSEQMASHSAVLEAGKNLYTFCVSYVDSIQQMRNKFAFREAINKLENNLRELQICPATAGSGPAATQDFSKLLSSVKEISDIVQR
Sequence of Pim2 (Q9P1W9 whole entry, species assumed): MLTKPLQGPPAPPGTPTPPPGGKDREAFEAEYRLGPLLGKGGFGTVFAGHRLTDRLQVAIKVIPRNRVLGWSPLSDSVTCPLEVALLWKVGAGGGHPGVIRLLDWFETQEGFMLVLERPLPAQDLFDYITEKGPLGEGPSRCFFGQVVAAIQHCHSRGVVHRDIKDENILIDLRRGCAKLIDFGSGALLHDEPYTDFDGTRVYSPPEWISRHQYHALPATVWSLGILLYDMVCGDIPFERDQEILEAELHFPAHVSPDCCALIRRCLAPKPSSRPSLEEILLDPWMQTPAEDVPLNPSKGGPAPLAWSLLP

Km (Abl): 10.5 ± 1.5 µM | Vmax (Abl): 19.1 ± 1.0 µmol/mg/min
Substance: Ac-E-CSox-IY*AAPFAKKK-CONH2 [Abl RDF]

turnover by the kinase (in words) (PKCδ; Figure S3): excellent substrates | Km (PKCδ; [1]): 0.48 ± 0.07 µM | Vmax (PKCδ; [1]): 0.39 ± 0.02 µmol/mg/min
Substance: Ac-RKRKGS*F-CSox-YGG-CONH2 [PKCδ RDF]

Km (MK2): 1.2 ± 0.2 µM | Vmax (MK2): 1.3 ± 0.1 µmol/mg/min
Substance: Ac-AHLQRQLS*I-CSox-HH-CONH2 [MK2 RDF]

Km (IRK): 25.7 ± 0.7 µM | Vmax (IRK): 7.3 ± 2.2 µmol/mg/min | Catalytic Efficiency (IRK): 1
Substance: Ac-Sox-PGDY*-Nle-TMQIGKK-CONH2 [IRK BTF]

Km (Akt1): 0.69 ± 0.11 µM | Vmax (Akt1): 2.5 ± 0.2 µmol/mg/min
Substance: Ac-ARKRERAYS*F-CSox-HHA-CONH2 [Akt1 RDF]

turnover by the kinase (in words) (PKCβI; Figure S3): excellent substrates | Km (PKCβI; [1]): 0.81 ± 0.18 µM | Vmax (PKCβI; [1]): 0.76 ± 0.06 µmol/mg/min
Substance: Ac-LKR-CSox-AS*FKKFA-CONH2 [PKCβI RDF]

Substance: Ac-ARKRRRHPS*G-CSox-PTA-CONH2 [Pim2 RDF]
Km (Pim2): 1.4 ± 0.1 µM | Vmax (Pim2): 0.67 ± 0.02 µmol/mg/min

Km (PKA): 2.7 ± 0.4 µM | Vmax (PKA): 26.5 ± 1.1 µmol/mg/min
Substance: Ac-LRRAS*L-DPro-Sox-G-CONH2 [PKA BTF]

Km (Src): 30.7 ± 5.8 µM | Vmax (Src): 0.54 ± 0.04 µmol/mg/min | Catalytic Efficiency (Src): 1
Substance: Ac-Sox-PEIY*GEFEAKKKK-CONH2 [Src BTF]

Km (Src): 7 ± 1 µM | Vmax (Src): 3.4 ± 0.2 µmol/mg/min | Catalytic Efficiency (Src): 28
Substance: Ac-AEE-CSox-IY*GEFEAKKKK-CONH2 [Src RDF]

Km (IRK): 27.1 ± 3.9 µM | Vmax (IRK): 6.3 ± 0.4 µmol/mg/min | Catalytic Efficiency (IRK): 1
Substance: Ac-R-CSox-DY*-Nle-TMQIGKK-CONH2 [IRK RDF]

Km (PKA): 2.6 ± 0.3 µM | Vmax (PKA): 17.9 ± 0.8 µmol/mg/min | Catalytic Efficiency (PKA; kcat/KM (min^-1 μM^-1) normalized to the BTF substrate): 1
Substance: Ac-ALRRAS*L-CSox-AA-CONH2 [PKA RDF]

— publication PMC2637182 (Journal of the American Chemical Society, 2008)
